The source of these data is ChEMBL document CHEMBL4400542, “Epidermal Growth Factor Receptor-Targeted Multifunctional Photosensitizers for Bladder Cancer Imaging and Photodynamic Therapy” (J Med Chem, 2019).

SMILES strings stand for the structures. Calls of active or inactive are those of the source. The calls are words filed in the database; no cut-off is given here.

Test [1] concerns T-24. The experiment in a line: Induction of apoptosis in human T24 cells assessed as increase in apoptotic cells at 100 nM in presence of light by Annexin V/propidium iodide-stining based flow cytometry. The format is functional, cell-based. A general note: A flow cytometer gives signals particle by particle.
The test system of test [2] is UMUC3. Kind of test: Induction of apoptosis in human UM-UC-3 cells assessed as increase in necrotic cells at 1 uM in presence of light by Annexin V/propidium iodide-stining based flow cytometry. The format is functional, cell-based.
For test [3], the system named is UMUC3. Kind of test: Anti-tumor activity against human UM-UC-3 cells xenografted in SCID mouse assessed as tumor necrosis at 0.47 umol/kg, iv in presence of 135 J/cm2 light irradiation at 24 hrs post injection and measured at 72 hrs post light exposure. It counts as functional, organism-based.
Test [4] in a line: Induction of singlet oxygen generation assessed as energy transfer from the triplet chlorins to oxygen by femtosecond transient absorption spectroscopy. It counts as functional.
For test [5], the target named is Epidermal growth factor receptor (Homo sapiens) (UniProt P00533). Kind of test: Inhibition of EGFR autophosphorylation at Ty1068 in human T24 cells at 1 uM followed by PDT and measured after 24 hrs by Western blot analysis. It counts as cell-based.
In test [6] the test system is UMUC3. The experiment in a line: Induction of apoptosis in human UM-UC-3 cells assessed as increase in apoptotic cells at 100 nM in presence of light by Annexin V/propidium iodide-stining based flow cytometry. The format is functional, cell-based.
Test [7] can be described thus: Induction of singlet oxygen generation in deaerated toluene at 670 nm assessed as singlet decay life time by femtosecond transient absorption spectroscopy. It counts as functional.
The test system of test [8] is UMUC3. The experiment in a line: Anti-tumor activity against human UM-UC-3 cells xenografted in SCID mouse at 0.47 umol/kg, iv in presence of 135 J/cm2 light irradiation at 24 hrs post injection and measured every day till day 60. It counts as functional, organism-based. The method, boiled down:
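UMUC-3 cells implanted in right flank of SCID mice; at 4–5 mm tumors, PS given i.v. at 0.47 µmol/kg. Tumors exposed to 665 nm light, 135 J/cm2 at 75 mW/cm2, 24 h post-injection. Tumor regrowth monitored daily; mice euthanized at >400 mm3; tumor-free status scored at day 60.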
In general terms: In xenograft studies the graft and the host belong to different species.

The target in test [9] is Epidermal growth factor receptor (Homo sapiens) (UniProt P00533). Kind of test: Inhibition of EGFR autophosphorylation at Ty1068 in human UM-UC-3 cells at 100 nM followed by PDT and measured after 24 hrs by Western blot analysis. It counts as cell-based. A general note: A western blot detects proteins with antibodies after separation by electrophoresis.
Test [10] deals with UMUC3. Kind of test: Induction of apoptosis in human UM-UC-3 cells assessed as increase in necrotic cells at 100 nM in presence of light by Annexin V/propidium iodide-stining based flow cytometry. The format is functional, cell-based.
Test [11] in a line: Induction of singlet oxygen generation in Ar-saturated toluene solution at 670 nm assessed as decay rate constant of triplet excited state by femtosecond transient absorption spectroscopy. It counts as functional.
In test [12] the target is Epidermal growth factor receptor (Homo sapiens) (UniProt P00533). The experiment in a line: Inhibition of EGFR autophosphorylation at Ty1068 in human UM-UC-3 cells at 1 uM followed by PDT and measured after 24 hrs by Western blot analysis. It counts as cell-based.
The nature of test [13]: Induction of singlet oxygen generation in deaerated toluene at 670 nm assessed as rate of singlet decay by femtosecond transient absorption spectroscopy. The format is functional.
The test system of test [14] is T-24. Kind of test: Induction of apoptosis in human T24 cells assessed as increase in necrotic cells at 1 uM in presence of light by Annexin V/propidium iodide-stining based flow cytometry. It counts as functional, cell-based.
In test [15] the test system is T-24. Kind of test: Induction of apoptosis in human T24 cells assessed as increase in apoptotic cells at 1 uM in presence of light by Annexin V/propidium iodide-stining based flow cytometry. It counts as functional, cell-based.
Test [16] concerns UMUC3. The experiment in a line: Induction of apoptosis in human UM-UC-3 cells assessed as increase in apoptotic cells at 1 uM in presence of light by Annexin V/propidium iodide-stining based flow cytometry. The format is functional, cell-based.
Test [17] in a line: Induction of singlet oxygen generation in oxygen-saturated toluene solution at 670 nm assessed as decay rate constant of triplet excited state by femtosecond transient absorption spectroscopy. The format is functional.

Epidermal growth factor receptor (Homo sapiens), sequence (P00533 whole entry): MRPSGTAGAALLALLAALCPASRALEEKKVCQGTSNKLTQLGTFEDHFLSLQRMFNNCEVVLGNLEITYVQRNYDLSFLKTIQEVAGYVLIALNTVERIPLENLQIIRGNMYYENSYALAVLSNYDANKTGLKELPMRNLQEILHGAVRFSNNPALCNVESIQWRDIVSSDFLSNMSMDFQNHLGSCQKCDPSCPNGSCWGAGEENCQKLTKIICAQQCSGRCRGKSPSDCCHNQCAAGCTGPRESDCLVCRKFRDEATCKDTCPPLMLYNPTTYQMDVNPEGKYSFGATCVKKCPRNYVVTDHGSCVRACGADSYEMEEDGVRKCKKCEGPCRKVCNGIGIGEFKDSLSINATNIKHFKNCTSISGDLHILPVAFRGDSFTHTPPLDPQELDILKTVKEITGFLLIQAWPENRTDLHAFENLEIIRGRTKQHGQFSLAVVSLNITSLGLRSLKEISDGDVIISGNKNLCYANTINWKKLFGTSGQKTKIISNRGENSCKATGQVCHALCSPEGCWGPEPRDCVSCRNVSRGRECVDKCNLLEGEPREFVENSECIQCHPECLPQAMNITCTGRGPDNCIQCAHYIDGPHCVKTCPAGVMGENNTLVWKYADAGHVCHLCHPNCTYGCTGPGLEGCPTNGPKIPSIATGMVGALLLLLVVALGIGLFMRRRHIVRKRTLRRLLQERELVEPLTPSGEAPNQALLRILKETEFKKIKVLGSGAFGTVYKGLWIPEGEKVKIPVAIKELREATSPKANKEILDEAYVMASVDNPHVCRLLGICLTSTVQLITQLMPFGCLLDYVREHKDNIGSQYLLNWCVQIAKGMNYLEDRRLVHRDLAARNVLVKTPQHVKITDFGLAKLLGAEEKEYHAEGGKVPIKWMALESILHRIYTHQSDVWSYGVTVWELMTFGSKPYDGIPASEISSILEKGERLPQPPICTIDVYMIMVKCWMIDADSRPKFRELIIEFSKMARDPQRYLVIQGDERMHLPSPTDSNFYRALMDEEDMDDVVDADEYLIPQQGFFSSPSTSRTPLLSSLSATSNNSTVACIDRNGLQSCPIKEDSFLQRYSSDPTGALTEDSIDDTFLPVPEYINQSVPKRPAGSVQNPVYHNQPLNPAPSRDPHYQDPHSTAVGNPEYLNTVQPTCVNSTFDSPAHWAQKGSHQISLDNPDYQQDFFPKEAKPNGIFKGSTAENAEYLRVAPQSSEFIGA

Turning to `CCC1=C(C)c2cc3[nH]c(cc4nc(c5c6[nH]c(cc1n2)c(C)c6C(=O)C5)[C@@H](CCC(=O)NCc1cccc(C#Cc2cccc(Nc5ncnc6cc(OCCOC)c(OCCOC)cc56)c2)c1)[C@@H]4C)c(C)c3C(C)OCc1cccc(I)c1` (some centres not stated), the outcome in [1] was inactive. The outcome in [2], in test [3], in [6], in test [8], in test [10] and in [14] was Active. Besides, the result in test [15] and in [16] was Active. Moreover, the K turned out to be 1.03 ×10¹⁰ /M/s in test [4], 9.8 ×10⁴ /s in test [11], 7.5 ×10⁹ /s in [13] and 2.07 ×10⁵ /s in [17]. Also, the inhibition entry in test [5], in test [9] and in test [12] was “Active” each time. Moreover, the Time in test [7] was 133 pS.
